From ChEMBL document CHEMBL4311968, “New oxadiazoles with selective-COX-2 and EGFR dual inhibitory activity: Design, synthesis, cytotoxicity evaluation and in silico studies” (Eur J Med Chem, 2019) come the findings set out here.

In one experiment the test system is UO-31. Description: Antiproliferative against human UO31 cells incubated for 24 hrs by MTT assay. The format is functional, cell-based. The conditions noted are these: UO-31, 24 h. In short, it runs like this:
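UO-31 cells from ATCC, grown in DMEM with 10% FBS, 10 ug/mL insulin and 1% penicillin-streptomycin. Seeded at 1.2–1.8 × 10,000 cells/well with test compound for 24 h. MTT read-out: crystals dissolved in acidified isopropanol, absorbance at 570 nm.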
For orientation: Tetrazolium dyes change colour on reduction, which living cells bring about.

For experiment [1], the target named is T1, Prostaglandin G/H synthase 1 (Ovis aries, UniProt P05979).
T1 sequence (P05979 whole entry): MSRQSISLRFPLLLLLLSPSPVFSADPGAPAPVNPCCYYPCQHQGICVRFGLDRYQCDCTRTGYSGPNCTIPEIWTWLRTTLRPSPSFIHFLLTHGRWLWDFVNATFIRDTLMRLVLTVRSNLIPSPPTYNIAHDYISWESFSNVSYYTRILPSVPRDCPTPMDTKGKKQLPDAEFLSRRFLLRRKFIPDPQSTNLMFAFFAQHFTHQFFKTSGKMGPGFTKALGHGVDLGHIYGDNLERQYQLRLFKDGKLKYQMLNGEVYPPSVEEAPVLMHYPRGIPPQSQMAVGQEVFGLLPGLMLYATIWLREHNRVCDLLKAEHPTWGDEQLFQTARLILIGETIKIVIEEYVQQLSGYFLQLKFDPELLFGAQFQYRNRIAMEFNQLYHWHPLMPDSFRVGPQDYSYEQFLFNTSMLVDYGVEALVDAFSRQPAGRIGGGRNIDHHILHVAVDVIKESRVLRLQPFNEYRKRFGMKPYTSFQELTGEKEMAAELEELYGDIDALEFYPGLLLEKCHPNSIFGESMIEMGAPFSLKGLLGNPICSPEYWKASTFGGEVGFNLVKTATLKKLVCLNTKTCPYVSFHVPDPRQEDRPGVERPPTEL
Description: Inhibition of ovine COX-1 by EIA method.

Experiment [2] has as its target Epidermal growth factor receptor (Homo sapiens, UniProt P00533). Description: Inhibition of recombinant human GST-tagged EGFR catalytic domain (668 to 1210 residues) expressed in baculovirus expression system using TK-biotin peptide as substrate measured after 10 mins by HTRF assay.

Chain of Epidermal growth factor receptor (P00533 whole entry, the tested form may be a part): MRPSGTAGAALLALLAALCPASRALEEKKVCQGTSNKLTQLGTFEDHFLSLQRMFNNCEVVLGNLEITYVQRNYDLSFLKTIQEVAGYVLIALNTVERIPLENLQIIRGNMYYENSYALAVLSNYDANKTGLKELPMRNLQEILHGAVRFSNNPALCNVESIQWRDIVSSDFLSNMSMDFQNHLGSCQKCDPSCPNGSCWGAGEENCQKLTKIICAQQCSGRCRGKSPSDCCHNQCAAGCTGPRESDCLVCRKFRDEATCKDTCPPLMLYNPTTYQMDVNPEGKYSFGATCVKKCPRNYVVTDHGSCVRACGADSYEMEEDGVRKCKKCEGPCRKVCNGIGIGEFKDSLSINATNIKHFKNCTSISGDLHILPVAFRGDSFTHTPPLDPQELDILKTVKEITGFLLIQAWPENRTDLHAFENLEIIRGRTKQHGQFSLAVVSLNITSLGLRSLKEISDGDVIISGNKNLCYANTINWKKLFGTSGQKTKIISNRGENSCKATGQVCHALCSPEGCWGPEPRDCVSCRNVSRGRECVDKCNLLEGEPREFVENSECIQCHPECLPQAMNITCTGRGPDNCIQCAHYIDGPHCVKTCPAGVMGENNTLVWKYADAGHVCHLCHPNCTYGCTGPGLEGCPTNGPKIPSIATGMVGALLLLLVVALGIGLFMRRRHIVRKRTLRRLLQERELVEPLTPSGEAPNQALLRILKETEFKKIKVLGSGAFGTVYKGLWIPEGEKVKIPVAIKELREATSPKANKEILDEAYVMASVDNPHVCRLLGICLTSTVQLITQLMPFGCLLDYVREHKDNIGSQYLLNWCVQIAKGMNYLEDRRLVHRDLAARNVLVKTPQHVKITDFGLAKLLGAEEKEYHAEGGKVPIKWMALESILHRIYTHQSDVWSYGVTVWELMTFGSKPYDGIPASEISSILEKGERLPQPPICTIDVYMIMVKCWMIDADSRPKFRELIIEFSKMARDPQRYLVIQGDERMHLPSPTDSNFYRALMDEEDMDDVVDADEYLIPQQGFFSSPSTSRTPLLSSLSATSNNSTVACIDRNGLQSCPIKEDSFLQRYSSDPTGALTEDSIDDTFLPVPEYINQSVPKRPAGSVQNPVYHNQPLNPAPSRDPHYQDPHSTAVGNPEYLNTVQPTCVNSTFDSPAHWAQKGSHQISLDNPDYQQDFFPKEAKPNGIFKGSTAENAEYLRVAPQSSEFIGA

`O=C(Nc1ccccc1)Nc1nnc(-c2ccccc2)o1`: the IC50 with UO-31 worked out at 0.0332 µM; in experiment [1], 6.87 µM.
`O=C(CSc1nnc(-c2ccncc2)o1)N/N=C/c1ccc(Cl)cc1` registered an IC50 in experiment [1] of 6.78 µM.
The same measure, in the same setting: the value for `O=C(CSc1nnc(-c2ccncc2)o1)N/N=C/c1ccc([N+](=O)[O-])cc1` was 4.49 µM; that for `CCO/C=N/c1nnc(-c2ccccc2)o1` was 14.2 µM.
In the case of `Brc1ccc(/C=N/Nc2nnc(-c3ccncc3)o2)cc1`, the IC50 in experiment [1] came to 5.71 µM.
Same read-out and setting: then `O=[N+]([O-])c1ccc(/C=N/c2nnc(-c3ccc(Cl)cc3)o2)cc1`, with 12 µM; and `Clc1ccc(/C=N/Nc2nnc(-c3ccncc3)o2)cc1`, with 8.69 µM.
The same measure, in the same setting: the value for `Clc1ccc(-c2nnc(CSc3nnc(-c4ccncc4)o3)o2)cc1` was 6.84 µM.
With `CCO/C=N/c1nnc(-c2ccc(Cl)cc2)o1`, the IC50 with UO-31 turned out to be 0.0527 µM; in experiment [1], 15.4 µM.
In turn, `O=C(Nc1ccccc1)Nc1nnc(-c2ccc(Cl)cc2)o1` had a half-maximal inhibitory concentration (IC50) in experiment [1] of 10.9 µM.
For the molecule `N#CCC(=O)Nc1nnc(-c2ccc(Cl)cc2)o1`, in experiment [1], the IC50 came out at 13.7 µM.
For the molecule `Clc1ccc(/C=N/c2nnc(-c3ccc(Cl)cc3)o2)cc1`, the IC50 in the experiment on UO-31 came to 0.0296 µM; in experiment [1], 5.39 µM.
For the molecule `O=[N+]([O-])c1ccc(/C=N/c2nnc(-c3ccccc3)o2)cc1`, half-maximal inhibition in experiment [1] (IC50) required 9.81 µM.
With `Brc1ccc(-c2nnc(CSc3nnc(-c4ccncc4)o3)o2)cc1`, the IC50 with UO-31 stood at 0.0835 µM; in experiment [1], 4.17 µM.
`CCO/C=N/c1nnc(-c2cccnc2)o1`: the figures for the IC50 (with UO-31; in experiment [1]) were 0.31 µM and 12.7 µM, respectively.
The corresponding values for `O=C(Nc1ccccc1)Nc1nnc(-c2cccnc2)o1` are 0.00576 µM and 9.37 µM.
As for `Clc1ccc(-c2nnc(/N=C/c3ccccc3)o2)cc1`, in experiment [1], the midpoint of inhibition, the IC50, lay at 7.54 µM.
For the molecule `O=[N+]([O-])c1ccc(/C=N/Nc2nnc(-c3ccncc3)o2)cc1`, the IC50 was found to be 0.412 µM in experiment [2], 0.0086 µM with UO-31 and 9.87 µM in experiment [1].
As for `Clc1ccc(/C=N/c2nnc(-c3cccnc3)o2)cc1`, the IC50 in experiment [2] was found to be 1.13 µM; in the experiment on UO-31, 0.0136 µM; in experiment [1], 10.5 µM.
`C(=N\Nc1nnc(-c2ccncc2)o1)/c1ccccc1`: the IC50 in experiment [1] came to 10.6 µM.
Still for that read-out and setting: the value for `Clc1ccc(/C=N/c2nnc(-c3ccccc3)o2)cc1` was 11.4 µM; that for `O=[N+]([O-])c1ccc(/C=N/c2nnc(-c3cccnc3)o2)cc1` was 8.29 µM; that for `Oc1ccc(-c2nnc(CSc3nnc(-c4ccncc4)o3)o2)cc1` was 7.96 µM.
On the same count and under the same terms, then `N#CCC(=O)Nc1nnc(-c2cccnc2)o1`, with 13.1 µM.
As for `COc1cccc2c1C(=O)c1c(O)c3c(c(O)c1C2=O)C[C@@](O)(C(=O)CO)C[C@@H]3O[C@H]1C[C@H](N)[C@H](O)[C@H](C)O1` [DOXORUBICIN], half-maximal inhibition in the experiment with UO-31 (IC50) was put at 0.00745 µM.

The term IC50 denotes the point on the concentration scale where inhibition reaches its midpoint.
